Data as given in ChEMBL document CHEMBL3227991, “5-Iminodaunorubicin. Reduced cardiotoxic properties in an antitumor anthracycline” (J Med Chem, 1979).

Experiments:
[1] = tested on: P388; experiment: Antitumor activity against mouse P388 cells allografted in mouse assessed as increase in survival time at 2 mg/kg, ip administered as single dose on day 5, 9 and 13 relative to control; assay type: functional; settings: route intraperitoneal
In short: (§1)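 Mice received ip P388 leukemia cells on day 0. Disease was left to progress and ip dosing was delayed to days 5, 9 and 13. Survival time of treated relative to control mice was expressed as % T/C, with ≥125 defined as active. Values are means of repeated tests (27 for reference agents, duplicate for others).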

[2] = tested on: P388; experiment: Antitumor activity against mouse P388 cells allografted in mouse assessed as increase in survival time at 0.39 mg/kg, ip administered as qd for 1 to 9 days relative to control; assay type: functional; settings: route intraperitoneal
[3] = species on record: Rattus norvegicus; experiment: Cardiotoxicity in rat assessed as minimum cumulative drug dose causing electrocardiographic changes; assay type: toxicity, organism-based; settings: in vivo
In short: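 Zbinden cardiotoxicity test in rats; endpoint is the minimum cumulative dose producing significant electrocardiographic changes, expressed in mg/kg.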

[4] = tested on: P388; experiment: Antitumor activity against mouse P388 cells allografted in mouse assessed as increase in survival time at 0.78 mg/kg, ip administered as qd for 1 to 9 days relative to control; assay type: functional; settings: route intraperitoneal
[5] = tested on: Salmonella typhimurium; experiment: Genotoxicity in Salmonella typhimurium 908 assessed as number of revertants by Ames test; assay type: toxicity, organism-based; settings: salmonella enterica subsp. enterica serovar typhimurium
[6] = tested on: P388; experiment: Antitumor activity against mouse P388 cells allografted in mouse assessed as increase in survival time at 0.2 mg/kg, ip administered as qd for 1 to 9 days relative to control; assay type: functional; settings: route intraperitoneal
[7] = tested on: P388; experiment: Antitumor activity against mouse P388 cells allografted in mouse assessed as increase in survival time at 8 mg/kg, ip administered as single dose on day 5, 9 and 13 relative to control; assay type: functional; settings: route intraperitoneal; in short: as §1
[8] = tested on: P388; experiment: Antitumor activity against mouse P388 cells allografted in mouse assessed as increase in survival time at 4 mg/kg, ip administered as single dose for every 4 days up to 13 days relative to control; assay type: functional; settings: route intraperitoneal; in short: as §1
[9] = tested on: L1210; experiment: Inhibition of DNA synthesis in mouse L1210 cells; assay type: functional; settings: read-out: ED50 (the source's name)
[10] = tested on: P388; experiment: Antitumor activity against mouse P388 cells allografted in mouse assessed as increase in survival time at 16 mg/kg, ip administered as single dose on day 5, 9 and 13 relative to control; assay type: functional; settings: route intraperitoneal; in short: as §1
[11] = tested on: L1210; experiment: Inhibition of RNA synthesis in mouse L1210 cells; assay type: functional; settings: read-out: ED50 (the source's name)
[12] = tested on: Salmonella typhimurium; experiment: Genotoxicity in Salmonella typhimurium TA98 at >8 ug/plate by Ames test; assay type: toxicity, organism-based; settings: salmonella enterica subsp. enterica serovar typhimurium
[13] = tested on: Salmonella typhimurium; experiment: Genotoxicity in Salmonella typhimurium TA98 assessed as number of revertants by Ames test; assay type: toxicity, organism-based; settings: salmonella enterica subsp. enterica serovar typhimurium
In short: (§2)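 Ames reversion in S. typhimurium TA98, run with and without microsomal activation; doses up to a maximum of 32 μg/plate; four determinations; mutagenicity given as revertants/nmol.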

[14] = tested on: Salmonella typhimurium; experiment: Genotoxicity in Salmonella typhimurium TA100 assessed as number of revertants by Ames test; assay type: toxicity, organism-based; settings: salmonella enterica subsp. enterica serovar typhimurium
[15] = tested on: P388; experiment: Antitumor activity against mouse P388 cells allografted in mouse assessed as increase in survival time at 1.56 mg/kg, ip administered as qd for 1 to 9 days relative to control; assay type: functional; settings: route intraperitoneal
[16] = tested on: Salmonella typhimurium; experiment: Genotoxicity in Salmonella typhimurium 8907 assessed as number of revertants by Ames test in presence of S9 fraction; assay type: toxicity, organism-based; settings: salmonella enterica subsp. enterica serovar typhimurium
[17] = tested on: Calf thymus DNA; experiment: Binding affinity to calf thymus DNA assessed as change in melting temperature; assay type: nucleic-acid assay; settings: Bos taurus
In short: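 Thermal denaturation of isolated helical DNA in 0.010 M phosphate buffer, pH 7.0, with 10⁻⁵ M EDTA and 5% Me₂SO to solubilize compounds; read-out is the increase in melting temperature (ΔTm, °C).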

[18] = tested on: P388; experiment: Antitumor activity against mouse P388 cells allografted in mouse assessed as increase in survival time at 6.25 mg/kg administered as qd for 1 to 9 days relative to control; assay type: functional
In short: (§3)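 Transplanted P388 leukemia or B16 melanoma in mice, dosed on a schedule of nine daily doses (qd 1-9). Efficacy was the increase in survival time of treated versus control animals (% T/C), from single tests.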

[19] = tested on: B16; experiment: Antitumor activity against mouse B16 cells allografted in mouse assessed as increase in survival time at 6.25 mg/kg administered as qd for 1 to 9 days relative to control; assay type: functional; in short: as §3
[20] = tested on: Salmonella typhimurium; experiment: Genotoxicity in Salmonella typhimurium TA98 assessed as number of revertants by Ames test in presence of microsomal activation; assay type: toxicity, organism-based; settings: salmonella enterica subsp. enterica serovar typhimurium; in short: as §2
[21] = tested on: P388; experiment: Antitumor activity against mouse P388 cells allografted in mouse assessed as increase in survival time at 4 mg/kg, ip administered as qd for 1 to 9 days relative to control; assay type: functional; settings: route intraperitoneal
[22] = tested on: B16; experiment: Antitumor activity against mouse B16 cells allografted in mouse assessed as increase in survival time at 6.25 mg/kg, ip administered as single dose on day 1 relative to control; assay type: functional; settings: route intraperitoneal
In short: (§4)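 B16 melanoma in mice. Treatment was given as nine daily doses, as a single dose on day 1, or as a single dose delayed to day 5. Activity was taken as the increase in survival time of treated versus control animals (% T/C).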

[23] = tested on: Salmonella typhimurium; experiment: Genotoxicity in Salmonella typhimurium TA98 assessed as number of revertants by Ames test in absence of microsomal activation; assay type: toxicity, organism-based; settings: salmonella enterica subsp. enterica serovar typhimurium; in short: as §2
[24] = tested on: P388; experiment: Antitumor activity against mouse P388 cells allografted in mouse assessed as increase in survival time at 1.5 mg/kg, ip administered as single dose on day 5, 9 and 13 relative to control; assay type: functional; settings: route intraperitoneal; in short: as §1
[25] = tested on: Salmonella typhimurium; experiment: Genotoxicity in Salmonella typhimurium TA98 at 32 ug/plate by Ames test; assay type: toxicity, organism-based; settings: salmonella enterica subsp. enterica serovar typhimurium; in short: as §2
[26] = tested on: P388; experiment: Antitumor activity against mouse P388 cells allografted in mouse assessed as increase in survival time at 2 mg/kg, ip administered as qd for 1 to 9 days relative to control; assay type: functional; settings: route intraperitoneal
[27] = tested on: B16; experiment: Antitumor activity against mouse B16 cells allografted in mouse assessed as increase in survival time at 12.5 mg/kg, ip administered as single dose on day 5 relative to control; assay type: functional; settings: route intraperitoneal; in short: as §4
[28] = tested on: P388; experiment: Antitumor activity against mouse P388 cells allografted in mouse assessed as increase in survival time at 6 mg/kg, ip administered as single dose on day 5, 9 and 13 relative to control; assay type: functional; settings: route intraperitoneal; in short: as §1
[29] = tested on: P388; experiment: Antitumor activity against mouse P388 cells allografted in mouse assessed as increase in survival time at 12 mg/kg, ip administered as single dose on day 5, 9 and 13 relative to control; assay type: functional; settings: route intraperitoneal; in short: as §1
[30] = tested on: P388; experiment: Antitumor activity against mouse P388 cells allografted in mouse assessed as increase in survival time at 3 mg/kg, ip administered as single dose on day 5, 9 and 13 relative to control; assay type: functional; settings: route intraperitoneal; in short: as §1
[31] = tested on: Salmonella typhimurium; experiment: Genotoxicity in Salmonella typhimurium TA100 by Ames test; assay type: toxicity, organism-based; settings: salmonella enterica subsp. enterica serovar typhimurium
[32] = tested on: P388; experiment: Antitumor activity against mouse P388 cells allografted in mouse assessed as increase in survival time at 24 mg/kg, ip administered as single dose on day 5, 9 and 13 relative to control; assay type: functional; settings: route intraperitoneal; in short: as §1
[33] = tested on: P388; experiment: Antitumor activity against mouse P388 cells allografted in mouse assessed as increase in survival time at 1 mg/kg, ip administered as qd for 1 to 9 days relative to control; assay type: functional; settings: route intraperitoneal
[34] = tested on: P388; experiment: Antitumor activity against mouse P388 cells allografted in mouse assessed as increase in survival time at 0.5 mg/kg, ip administered as qd for 1 to 9 days relative to control; assay type: functional; settings: route intraperitoneal
[35] = tested on: B16; experiment: Antitumor activity against mouse B16 cells allografted in mouse assessed as increase in survival time at 2 mg/kg, ip administered as qd for 1 to 9 days relative to control; assay type: functional; settings: route intraperitoneal; in short: as §4

## COc1cccc2c1C(=O)c1c(O)c3c(c(O)c1C2=O)C[C@@](O)(C(C)=O)C[C@@H]3O[C@H]1C[C@H](N)[C@H](O)[C@H](C)O1.Cl [DAUNORUBICIN HYDROCHLORIDE]
[1]
  T/C: 126%
[2]
  T/C: 153%
[3]
  MTC: 14 mg/kg
[4]
  T/C: 160%
[5]
  Activity: 356 revertants/nmol
[6]
  T/C: 144%
[7]
  T/C: 132%
[8]
  T/C: 128%
[9]
  EC50: 1000 nM
[10]
  T/C: 126%
[11]
  EC50: 300 nM
[12]
  Activity: Toxic
[13]
  Activity: 100 revertants/nmol
[14]
  Activity: 0.5 revertants/nmol
[15]
  T/C: 148%

## COc1cccc2c1C(=O)c1c(O)c3c(c(O)c1C2=O)C[C@@](O)(C(=O)CO)C[C@@H]3O[C@H]1C[C@H](N)[C@H](O)[C@H](C)O1 [DOXORUBICIN]
[1]
  T/C: 130%
[2]
  T/C: 174%
[16]
  Activity: 108 revertants/nmol
[3]
  MTC: 11 mg/kg
[4]
  T/C: 197%
[6]
  T/C: 160%
[7]
  T/C: 159%
[8]
  T/C: 146%
[9]
  EC50: 1500 nM
[10]
  T/C: 120%
[11]
  EC50: 700 nM
[17]
  ΔTm: 13.4 °C
[15]
  T/C: 176%

## COc1cccc2c1C(=O)c1c(O)c3c(c(O)c1C2=O)C[C@@](O)(C(N)=O)C[C@@H]3O[C@H]1C[C@H](N)[C@H](O)[C@H](C)O1.Cl
[18]
  T/C: 151%
[19]
  T/C: 161%

## COc1cccc2c1C(=N)c1c(O)c3c(c(O)c1C2=O)C[C@@](O)(C(C)=O)C[C@@H]3O[C@H]1C[C@H](N)[C@H](O)[C@H](C)O1.Cl
[20]
  Activity: 0 nmol
[21]
  T/C: 153%
[3]
  MTC: 64 mg/kg
[22]
  T/C: 173%
[23]
  Activity: 0 nmol
[24]
  T/C: 126%
[25]
  Activity: Non-toxic
[9]
  EC50: 1600 nM
[26]
  T/C: 170%
[27]
  T/C: 122%
[28]
  T/C: 124%
[29]
  T/C: 116%
[11]
  EC50: 1300 nM
[30]
  T/C: 130%
[31]
  Activity: Non-toxic
[32]
  T/C: 126%
[33]
  T/C: 164%
[13]
  Activity: 1 revertants/nmol
[17]
  ΔTm: 6.25 °C
[34]
  T/C: 145%
[35]
  T/C: 222%
